The text below walks through data of ChEMBL document CHEMBL1125678, “Quinazolineacetic acids and related analogues as aldose reductase inhibitors” (J Med Chem, 1991).

In test [1] the test system is Rattus norvegicus. Put plainly: In vivo inhibition of galactitol accumulation in the sciatic nerve of rats fed 20% galactose for 4 day at 79 mg/kg/day dose; NS = No Significant inhibition of polyol accumulation. The format is functional, organism-based. The gist of the method:
(§1)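 Male Sprague-Dawley rats (50–70 g) in groups of six were fed chow with 20% (w/w) galactose. Controls received 20% glucose instead. Test compound was mixed into the diet, and dose was calculated from actual food intake. Rats were killed by decapitation after 4 days. Result is % lowering of tissue galactitol versus galactose-fed controls, as the mean of six animals, compared by Dunnett's multiple comparison.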

Test [2] deals with Aldo-keto reductase family 1 member B1 (Bos taurus) (UniProt P16116). Put plainly: in vitro inhibition of Aldose reductase in partially purified bovine lens preparation at a concentration of 10e-6 M.
The test system of test [3] is Rattus norvegicus. Put plainly: In vivo inhibition of galactitol accumulation in the diaphragm of rats fed 20% galactose for 4 day at 79 mg/kg/day dose; NS = No Significant inhibition of polyol accumulation. It is filed as functional, organism-based. In short, it runs like this: as §1
Test [4] deals with Aldo-keto reductase family 1 member B1 (Bos taurus) (UniProt P16116). Put plainly: In vitro inhibition of Aldose reductase in partially purified bovine lens preparation at a concentration of 10e -7M. The gist of the method: (§2)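 Enzyme from bovine lens, partially purified by the cited method with the final chromatographic step omitted. DL-Glyceraldehyde was the substrate. Test compounds were run in duplicate at 1×10⁻⁵, 1×10⁻⁶, 1×10⁻⁷ or 4×10⁻⁸ M. Values are % inhibition of enzymatic activity.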

Test [5] shares this target. Put plainly: (§3) In vitro inhibition of aldose reductase in partially purified bovine lens preparation at a concentration of 10e -6M. In short, it runs like this: as §2
Test [6] relates to Rattus norvegicus. The test can be described thus: In vivo inhibition of galactitol accumulation in the sciatic nerve of rats fed 20% galactose for 4 day at 95 mg/kg/day dose; NS= No Significant inhibition of polyol accumulation. It is filed as functional, organism-based.
For test [7], the target named is Aldo-keto reductase family 1 member B1 (Bos taurus) (UniProt P16116). Put plainly: In vitro inhibition of aldose reductase in partially purified bovine lens preparation at a concentration of 10e-6 M. In short, it runs like this: as §2
Test [8] has as its system Rattus norvegicus. Put plainly: In vivo inhibition of galactitol accumulation in the sciatic nerve of rats fed 20% galactose for 4 day at 82 mg/kg/day dose; NS = No Significant inhibition of polyol accumulation. The format is functional, organism-based. The gist of the method: as §1
Test [9] concerns the target Aldo-keto reductase family 1 member B1 (Bos taurus) (UniProt P16116). Put plainly: In vitro inhibition of aldose reductase in partially purified bovine lens preparation at a concentration of 10e -7M. In short, it runs like this:
as §2

Test [10] concerns Rattus norvegicus. Put plainly: In vivo inhibition of galactitol accumulation in the diaphragm of rats fed 20% galactose for 4 day at 82 mg/kg/day dose; NS = No Significant inhibition of polyol accumulation. It is filed as functional, organism-based. The gist of the method: as §1
For test [11], the system named is Rattus norvegicus. Put plainly: In vivo inhibition of galactitol accumulation in the diaphragm of rats fed 20% galactose for 4 day at 100 mg/kg/day dose. The format is functional. In short, it runs like this:
as §1

In test [12] the test system is Rattus norvegicus. Put plainly: In vivo inhibition of galactitol accumulation in the sciatic nerve of rats fed 20% galactose for 4 day at 100 mg/kg/day dose; NS = No Significant inhibition of polyol accumulation. The format is functional, organism-based. The gist of the method:
as §1

In test [13] the target is Aldo-keto reductase family 1 member B1 (Bos taurus) (UniProt P16116). Put plainly: In vitro inhibition of aldose reductase in partially purified bovine lens preparation at a concentration of 4*10e -8M. In short, it runs like this: as §2
The subject of test [14] is Rattus norvegicus. Put plainly: In vivo inhibition of galactitol accumulation in the diaphragm of rats fed 20% galactose for 4 day at 97 mg/kg/day dose. It is filed as functional. The gist of the method: as §1
Test [15] concerns Rattus norvegicus. The test can be described thus: In vivo inhibition of galactitol accumulation in the sciatic nerve of rats fed 20% galactose for 4 day at 97 mg/kg/day dose. It is filed as functional.
The subject of test [16] is Rattus norvegicus. Put plainly: In vivo inhibition of galactitol accumulation in the sciatic nerve of rats fed 20% galactose for 4 day at 90 mg/kg/day dose; NS = No Significant inhibition of polyol accumulation. The format is functional, organism-based. In short, it runs like this: as §1
In test [17] the target is Aldo-keto reductase family 1 member B1 (Bos taurus) (UniProt P16116). The test can be described thus: in vitro inhibition of aldose reductase in partially purified bovine lens preparation at a concentration of 10e -5M.
In test [18] the test system is Rattus norvegicus. The test can be described thus: In vivo inhibition of galactitol accumulation in the diaphragm of rats fed 20% galactose for 4 day at 90 mg/kg/day dose; NS = No Significant inhibition of polyol accumulation. The format is functional, organism-based. The gist of the method: as §1
For test [19], the system named is Rattus norvegicus. The test can be described thus: In vivo inhibition of galactitol accumulation in the sciatic nerve of rats fed 20% galactose for 4 day at 58 mg/kg/day dose; NS = No Significant inhibition of polyol accumulation. The format is functional, organism-based. The gist of the method: as §1
Test [20] deals with Rattus norvegicus. Put plainly: In vivo inhibition of galactitol accumulation in the diaphragm of rats fed 20% galactose for 4 day at 58 mg/kg/day dose; NS = No Significant inhibition of polyol accumulation. The format is functional, organism-based. In short, it runs like this: as §1
Test [21] addresses Aldo-keto reductase family 1 member B1 (Bos taurus) (UniProt P16116). The test is described as §3. It is filed as functional. The gist of the method:
as §2

Test [22] has as its system Rattus norvegicus. The test can be described thus: In vivo inhibition of galactitol accumulation in the diaphragm of rats fed 20% galactose for 4 day at 81 mg/kg/day dose. It is filed as functional. In short, it runs like this: as §1
Test [23] relates to Rattus norvegicus. The test can be described thus: in vivo inhibition of galactitol accumulation in the sciatic nerve of rats fed 20% galactose for 4 day. The conditions noted are these: 96 h.
The test system of test [24] is Rattus norvegicus. The test can be described thus: In vivo inhibition of galactitol accumulation in the diaphragm of rats fed 20% galactose for 4 day at 92 mg/kg/day dose. It is filed as functional. In short, it runs like this: as §1
Test [25] relates to Rattus norvegicus. Put plainly: In vivo inhibition of galactitol accumulation in the sciatic nerve of rats fed 20% galactose for 4 day at 92 mg/kg/day dose. The format is functional.

The term inhibition denotes the change of the read-out against control, counted positive when it falls. Consider `Cc1nc2cc3ccccc3cc2c(=O)n1CC(=O)O`, for which the Lowering result in the test with Rattus norvegicus [1] and in the test with Rattus norvegicus [3] was “Not significant” each time. For the same molecule, the inhibition in test [2] was 76%; in test [4], 28%.
In turn, `CC(c1ccccc1)n1c(=O)n(CC(=O)O)c(=O)c2cc(Br)ccc21` (stereo not given) came in with an inhibition in test [5] of 34%. Also, the Lowering result with Rattus norvegicus [6] is “Not significant”.
For `Cc1nc2ccc(Br)cc2c(=O)n1CC(=O)O`, the inhibition in test [7] was 63%; in [9], 20%. Besides, the Lowering result in the test on Rattus norvegicus [8] and with Rattus norvegicus [10] was “Not significant” in each case.
In the case of `O=C(O)Cn1c(=O)c2c3c(sc2n(Cc2ccc(Cl)c(Cl)c2)c1=O)CCCC3`, the Lowering is 19% in the test with Rattus norvegicus [11] and “Not significant” with Rattus norvegicus [12]. Besides, the values for the inhibition in test [9] and in test [13] were 86% and 63%, respectively.
As for `O=C(O)Cn1c(=O)c2cc(I)ccc2n(Cc2ccc(Br)cc2F)c1=O`, the Lowering in the test on Rattus norvegicus [14] stood at 83%; in the test on Rattus norvegicus [15], 64%. The inhibition in [9] is 83%; in test [13] it was 64%.
As to `CC(C)c1nc2ccc(Br)cc2c(=O)n1CC(=O)O`, the Lowering result with Rattus norvegicus [16] and with Rattus norvegicus [18] was “Not significant” in each case. This molecule also had an inhibition in [17] of 40%.
Turning to `Cc1c(-c2ccccc2)n(Cc2ccc(Cl)c(Cl)c2)c(=O)n(CC(=O)O)c1=O`, the Lowering result in the test with Rattus norvegicus [19] and in the test on Rattus norvegicus [20] was “Not significant” in each case. Besides, the inhibition was 22% in [9], 16% in [13] and 68% in [21].
Consider `O=C(O)CN1Cc2ccccc2N(Cc2ccc(Cl)c(Cl)c2)C1=O`, for which the Lowering was 38% in the test on Rattus norvegicus [22] and “Not significant” with Rattus norvegicus [6]. Besides, the inhibition was 68% in test [9] and 41% in test [13].
Usually ED50 stands for the midpoint of the dose-response relation. Low readings indicate greater potency, high ones weaker potency. As for `COc1ccc2c(C(=S)N(C)CC(=O)O)cccc2c1C(F)(F)F` [TOLRESTAT], in the test with Rattus norvegicus [23], it took a dose of 6.4 mg/kg/day to reach the 50% effect level (ED50).
Turning to `O=C(O)Cn1c(=O)c2cc(Br)ccc2n(Cc2ccc(Cl)c(Cl)c2)c1=O`, the figures for the Lowering in the test on Rattus norvegicus [24] and in the test with Rattus norvegicus [25] were 78% and 62%, respectively. In addition, the inhibition is 83% in test [9] and 47% in test [13].
